The record followed here is ChEMBL document CHEMBL1255244, “Antimycobacterial Activity and Mechanism of Action of NAS-91” (2008).

≈ marks a conversion by molar mass, not a printed value. Calls of active or inactive are those of the source. No cut-off for these calls is given here.

The subject of assay [1] is Mycobacterium bovis BCG str. Pasteur 1173P2. Briefly: Antimycobacterial activity against Mycobacterium bovis BCG 1173P2 assessed as inhibition of mycolic acid biosynthesis at 100 ug/ml after 8 hrs. The class given is functional. Also on record: scale not given: the % may be the effect or the level left. The essentials:
(§1)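 Mid-log BCG in Sauton's medium, drug at 37°C for 8 h, then 1 µCi/ml [2-14C]acetate for 16 h. Cells PBS-washed, hydrolysed in 15% tetrabutylammonium hydroxide at 100°C overnight, methylated with CH3I. TLC: MAME bands scraped and counted; FAMEs (50,000 cpm) on reverse-phase TLC, chloroform-methanol 2:3. INH 1 µg/ml positive control. Triplicates, one of three experiments, mean ± SEM.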

A short description of assay [2]: Antimycobacterial activity against Mycobacterium bovis BCG 1173P2. The class given is functional, Mycobacterium bovis BCG str. Pasteur 1173P2. To be noted: Mycobacterium tuberculosis variant bovis BCG. The essentials:
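M. bovis BCG on Middlebrook 7H11 agar with OADC and increasing inhibitor concentrations. Serial 10-fold dilutions of actively growing culture plated, 37°C for 10 to 14 days.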

For the next assay, the system named is BCG 1173P2. The experiment in a line: Inhibition of delta-9 desaturase activity in Mycobacterium bovis BCG 1173P2 cell extract assessed as inhibition of oleic acid synthesis at 10 to 100 ug/ml after 1 hr in presence of NADPH and [1-14C]stearoyl-CoA. The class given is cell-free. Particulars: Mycobacterium bovis BCG str. Pasteur 1173P2. An outline of the steps: (§2)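 Cell-free assay. BCG grown in Sauton's with 20 µg/ml FeSO4, French-press lysed in 0.25 M sucrose. 1 mg lysate, 1 µmol NADPH, phosphate buffer pH 7.2, in 1 ml. Inhibitor preincubated 10 min at 37°C, then 0.25 µCi [1-14C]stearoyl-CoA added, 37°C 1 h. Saponified, methylated, [14C]oleate band scraped and counted. Triplicates, one of two experiments, mean ± SEM.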

The test system of the next assay is BCG. Briefly: Inhibition of delta-9 desaturase activity in Mycobacterium bovis BCG cell extract 1173P2 assessed as inhibition of oleic acid synthesis at 25 ug/ml after 1 hr in presence of NADPH and [1-14C]stearoyl-CoA. Particulars: Mycobacterium bovis BCG str. Pasteur 1173P2. The class given is cell-free. Also on record: scale not given: the % may be the effect or the level left. An outline of the steps:
as §2

Assay [3] concerns Mycobacterium bovis BCG str. Pasteur 1173P2. Briefly: Antimycobacterial activity against Mycobacterium bovis BCG 1173P2 assessed as inhibition of oleic acid methyl ester synthesis at 100 ug/ml after 8 hrs. Type of assay: functional. An outline of the steps:
(§3)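 BCG in Sauton's medium, drug 8 h, then [14C]acetate labelling for 16 h. Methyl esters resolved by 2-D TLC: first dimension without silver, hexane-ethyl acetate 19:1 run twice; then silver nitrate layer, petroleum ether-diethyl ether 17:3 run three times. Triplicates, one of three experiments, mean ± SEM, Student's t test.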

For assay [4] the test system is unchanged. The experiment in a line: Antimycobacterial activity against Mycobacterium bovis BCG 1173P2 assessed as inhibition of oleic acid methyl ester synthesis after 8 hrs. The class given is functional. The essentials:
as §3

In assay [5] the test system is Mycobacterium tuberculosis. The experiment in a line: Antimycobacterial activity against Mycobacterium tuberculosis H37Rv at 10 ug/ml after 15 to 20 days by agar proportion method. The class given is functional. An outline of the steps:
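Agar proportion method. H37Rv grown in 7H9 at 37°C with shaking to OD600 1.0. Diluted log-phase culture giving about 1,000 CFU plated on 7H11+OADC control and drug-containing plates, incubated 37°C.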

Assay [6] deals with Mycobacterium bovis BCG str. Pasteur 1173P2. Briefly: Antimycobacterial activity against Mycobacterium bovis BCG 1173P2 assessed as inhibition of mycolic acid biosynthesis. The class given is functional. An outline of the steps:
as §1

In assay [7] the test system is Mycolicibacterium smegmatis. Briefly: Antimycobacterial activity against Mycobacterium smegmatis at 100 ug/ml after 15 to 20 days by agar proportion method. The class given is functional, organism-based.
In assay [8] the test system is Mycobacterium bovis BCG str. Pasteur 1173P2. The experiment in a line: Antimycobacterial activity against Mycobacterium bovis BCG 1173P2 assessed as inhibition of FAS-2 activity at 5 ug/ml after 8 hrs. Type of assay: functional. The essentials:
as §1

For the molecule `Oc1ccc(Cl)cc1Oc1ccc(Cl)c2cccnc12`, the Activity in assay [1] is 55%; in the assay on BCG 1173P2, “Dose-dependent effect”; in the assay with BCG, 75%; in [4], “Dose-dependent effect”; in assay [5] it was 99%. Moreover, the MIC (as a rule, the least concentration at which growth counts as inhibited) in assay [2] is 10 µg/mL (≈ 32.7 µM). Moreover, the result in [3], in assay [6] and in assay [8] was Active. In assay [7], the outcome was inactive.

Molecule `O=C(CC(=O)C(F)(F)F)c1ccc([N+](=O)[O-])cc1` displayed a minimal inhibitory concentration (MIC) in [2] of 50 µg/mL (≈ 191 µM). The Activity was 25% in the assay on BCG and “Dose-dependent effect” in [4]. The result in [3] was Active.
